Results as given in ChEMBL document CHEMBL4513216, “Probing the Open Global Health Chemical Diversity Library for Multistage-Active Starting Points for Next-Generation Antimalarials” (ACS Infect Dis, 2020).

Experiment: Toxicity liver stage against HepG2, at 10uM
Format: cell-based
Parameters: test concentration 10 uM, cell line HepG2-A16-CD81EGFP
Conditions: human, HepG2-A16-CD81EGFP cells; read-out: INHIBITION
Outline: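 Uninfected HepG2-A16-CD81EGFP cells, 3 × 10^3 per well, 1536-well, plated on prespotted compound at 10 μM final, parasite-free screening media added to match infected plates; puromycin 10 μM positive, DMSO 0.5% negative; run in parallel with 48 h PbLuc assay at 37 °C, 5% CO2; viability by CellTiter-Glo luminescence, normalized to controls.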

SMILES | cytotoxicity at 10 µM
CN1C(=O)C2(CCN(c3ncccc3C(=O)O)CC2)c2ccccc21 | -2.25%
COc1ccc(OCC(C)NS(C)(=O)=O)cc1 (stereo not drawn) | 16.6%
CCc1ccc(C(O)CN2CCN(c3cccc(OC)c3)CC2)cc1 (stereo not drawn) | 11.2%
Cn1ncc2c1NC(=O)CC2c1ccccc1Cl (stereo not drawn) | 55.7%
CC(=O)N1CCC(N2C[C@@H](F)[C@@H](OCc3nc4ncccc4[nH]3)C2)CC1 | 6.1%
Cn1cc(CN2C[C@@H]3CCCO[C@@H]3[C@H](N3CCCC3=O)C2)cn1 | 1.27%
O=C(C1CCN(S(=O)(=O)N2CCCC2)CC1)N1CCC2(CC1)OCCO2 | -17.9%
O=C(Nc1cccc(F)c1)C1=NOC2(CCNCC2)C1 | 5.19%
CCc1cc(N[C@H]2CCC[C@H]2CO)n2nc(C)c(C)c2n1 | 3.41%
O=C(Cc1n[nH]c(-c2cncc(Br)c2)n1)NCc1ccncc1 | -6.3%
O=C(CCc1nc(-c2cccnc2)no1)N(CC1CCOC1)C1CC1 (stereo not drawn) | 10.8%
CCOCc1nc2c(c(NC(CC)c3ccncc3)n1)CCNCC2 (stereo not drawn) | -0.0944%
CC(C)N(CC1CCCN(Cc2ccon2)C1)C(=O)OC(C)(C)C (stereo not drawn) | 7.09%
CN(Cc1ccccc1OC(F)(F)F)C(=O)C1CC1 | 10.8%
Cc1nc(CN2CCOC(Cn3cccn3)C2)nc2ccccc12 (stereo not drawn) | -24.8%
CC(C)(C)c1n[nH]cc1CNCC1CCN(C2CC2)C1 (stereo not drawn) | 2.16%
O=C(NCCn1ccnc1-c1cc2n(n1)CCCNC2)c1ccncc1 | -1.84%
O=C(NCC(O)COc1cccc(F)c1)c1ccoc1 (stereo not drawn) | -2.56%
O=C1NCCCCC1NC(=O)C1(c2cccc(Cl)c2)CC1 (stereo not drawn) | 2.68%
Cc1ccccc1C(C(=O)NCCn1cccc1)N(C)C (stereo not drawn) | 7.62%
Cc1noc(OCC(=O)N2CCCCC2C)n1 (stereo not drawn) | 0.714%
NCC1(c2cccc(F)c2)CCOCC1 | -7.87%
O=S1(=O)CCN(c2nc(C3CC3)ns2)CC1 | 2.37%

SMILES | cytotoxicity at 10 µM
CN(C)c1nc2ncc(Cl)cc2cc1C#N | 9.54%
COc1ccccc1CN1CCC(c2nn(CCN)c3nccnc23)C1 (stereo not drawn) | -32.7%
COc1ccc(C(C)Nc2ncc(C(N)=O)cc2Cl)cc1OC (stereo not drawn) | 3.54%
CC(NC(=O)Cn1ccc(=O)n(C)c1=O)c1cc(F)ccc1F (stereo not drawn) | -4.64%
O=C(NC1CCN(c2ccccc2OC(F)F)C1)c1cccnc1 (stereo not drawn) | 6.89%
COc1ncccc1CN1C[C@H]2CCN(C(C)C)C[C@H]2C1 | 2%
O=S(=O)(C1CC1)N1CCC2(CC1)COC(COc1ccccn1)C2 (stereo not drawn) | 3.35%
Cc1cnn(CC2CCCN2C(=O)c2ccccc2-n2cccn2)c1 (stereo not drawn) | -4.16%
COc1ccc(CNCCc2ccn(-c3ccccc3)n2)cc1O | -0.13%
CN1CCC(N(Cc2ccncc2)Cc2nc3c(s2)CCCC3)CC1 | -2.56%
O=C(c1ccccn1)N1CCC(Oc2cccnc2)CC1 | -3.59%
CCCOc1ccc(CNC2CCCc3c2cnn3CC)cc1OC (stereo not drawn) | -10.8%
O=C(COCc1ccccc1Cl)N1CCN(c2ccc(Br)cn2)CC1 | 46.6%
C=Cc1ccc(C(=O)N2CCCC(Nc3ccc(OC)cc3)C2)cc1 (stereo not drawn) | -12%
O=C(NCCc1nncn1C1CC1)C1(c2ccccc2)CCC1 | 5.36%
CN(C)CCN1CC[C@@H]2O[C@@H](COCC(=O)N3CCCC3)CC[C@@H]21 | -1.78%
COCc1cccc(NS(=O)(=O)c2cc(C(=O)O)cs2)c1 | -4.69%
CC(C)COC(=O)N1CCC2(CCNC2)C1 (stereo not drawn) | -10.1%
OCCN1CCN(Cc2coc(-c3ccc(Cl)cc3)n2)CC1 | -13.6%
Cc1cc(C)n(CC2CCCN2C(=O)c2cn[nH]c2C)n1 (stereo not drawn) | -11.6%
CCN(Cc1cccc(C(N)=O)c1)c1ccccc1 | 2.91%
CC(=O)N1CCN(Cc2ccc(F)cc2)CC2(CC(=O)N(C)C2)C1 (stereo not drawn) | -2.78%
Cc1c(CNC(=O)C2CCCCCN2C)oc2ccccc12 (stereo not drawn) | 11.4%

SMILES | cytotoxicity at 10 µM
CCN(C)S(=O)(=O)N1CCCC1CC(=O)c1cccs1 (stereo not drawn) | -29%
COC1CCCOC12CCN(C(=O)NCCc1cccs1)CC2 (stereo not drawn) | 1.03%
CCc1nc2c(c(NC3CC3)n1)CCN(C(=O)Cc1nonc1C)CC2 | 2.8%
CO[C@H]1COCCN(C(=O)c2ccno2)C1 | 2.42%
CC(C)N(C)CCNC(=O)NCc1ccccc1-n1cccn1 | -7.57%
CCNC(=O)[C@@H]1C[C@@H](NC(=O)c2ccc(C#N)cc2)CN1CCCSC | -123%
O=C(c1cc[nH]n1)N1CCc2onc(COc3cccnc3)c2C1 | -70.3%
O=C(O)c1ccccc1CN1CCOC(CCc2ccncn2)C1 (stereo not drawn) | -20.6%
O=C1NC(C(=O)NCc2cccnc2Oc2ccccc2F)CO1 (stereo not drawn) | 8.99%
Cc1nc(N2CCCC2)nc2c1CCN(C(=O)C1CCCCC1)CC2 | 3.16%
O=C(Nc1cccc(CN2CCOC2=O)c1)N1CCOCC1 | -8.6%
O=C(NCCC(=O)N1CCCc2ccccc21)c1c(F)cccc1F | -14.5%
CN(Cc1ccc2c(c1)OCO2)C(=O)Cn1cccnc1=O | -3.96%
Cc1cc(C)n(CC2CCCCN2C(=O)c2ccc3nncn3c2)n1 (stereo not drawn) | 0.168%
Cc1cc(NC(=O)NCC(C)N2CCOCC2)n(C)n1 (stereo not drawn) | -18.3%
Cc1cc(CNC2(c3ccccc3)CCCCC2)on1 | 0.643%
Fc1ccc(CC2CCN(Cc3nccs3)CC2)cc1 | -2.87%
CC(C)n1nc2c(cc1=O)CN(c1nc3ccccc3s1)CC2 | -1.99%
Cc1ccccc1C(NC(=O)CNC(=O)c1ccoc1C)C(C)C (stereo not drawn) | 2.74%
CCc1noc(C(C)N2CCN(CCc3ccncc3)CC2)n1 (stereo not drawn) | 1.6%
Cc1nc(C2NC3(CCCC3)C(=O)N2CC2CC2)cs1 (stereo not drawn) | -6.09%
CCn1c(C2CCCNC2)nn(Cc2ccc(C(=O)NC)o2)c1=O (stereo not drawn) | 8.25%
COCCN1CCCC12CCN(c1ncccn1)CC2 | 11.4%

SMILES | cytotoxicity at 10 µM
CN(Cc1c(F)cccc1Cl)C(=O)c1cnn(CCN2CCCCC2)c1 | -19.1%
N#CCSCCCN1CCC(C(=O)N2CCCCCC2)CC1 | 5.37%
O=S(=O)(c1ccccc1)N1CCOC(Cn2ccnc2)C1 (stereo not drawn) | 7.77%
Cn1cc(C(=O)N[C@@H]2CN(Cc3ccoc3)[C@@H]3CCCO[C@@H]32)cn1 | -104%
CCN1CCN(Cc2nc(CCc3ccccc3)n[nH]2)CC1 | -10.7%
COc1cc(N2CCN(Cc3ccsc3)C(CCO)C2)nc(N)n1 (stereo not drawn) | 2.45%
COc1ccc(-c2cc(C3CCCCCN3S(C)(=O)=O)on2)cc1 (stereo not drawn) | 0.46%
COC(=O)CCNC(=O)c1ccc(NC(=O)N(C)CC(C)(C)C)cc1 | 8.01%
CSc1ncccc1C(=O)N(C)C(C)Cc1ccccn1 (stereo not drawn) | 2.28%
Cc1nn(CCNC(C)Cn2cncn2)c(C)c1Cl (stereo not drawn) | 13.4%
Cc1cc(C)n(CC(C)CNC(=O)N(C)Cc2ccco2)n1 (stereo not drawn) | 4.47%
O=C(c1ccc[nH]1)N1CCc2ccc(S(=O)(=O)N3CCOCC3)cc2C1 | 3.99%
CC(Cn1cccn1)NC(=O)Nc1nncs1 (stereo not drawn) | -1.86%
COc1ccnc(N2CCN(C(=O)CN3CCCC3=O)CC2)n1 | -5.21%
Cc1ccc(S(=O)(=O)NC(=O)CCc2cscn2)cc1Cl | 8.9%
O=C1CCCCCN1Cc1cccc(OC(F)F)c1 | -6.4%
N#Cc1cnn(C(=O)COc2ccccc2F)c1N | 2.92%
CCc1nc(CN(C)CC(=O)OC(C)(C)C)cs1 | 3.91%
CCN(CC)[C@@H]1CN(Cc2cnn(C)c2)[C@@H]2COC[C@H]12 | 8.61%
O=C(Cc1ccc(F)cc1)N1CCn2cc(Cn3cccn3)nc2C1 | 4.58%
COC(=O)c1ccc(N2CCC(C(O)c3ccccc3)CC2)nn1 (stereo not drawn) | 1.68%
CN1CCC(n2nc(Cc3cccc(Cl)c3)nc2Cn2cnnn2)CC1 | -12.4%
N#CCCN(CC1CCOC1)Cn1ccc(-c2cccs2)n1 (stereo not drawn) | 10.9%

SMILES | cytotoxicity at 10 µM
O=C1CC(c2ccccc2Br)c2sc(N3CCOCC3)nc2N1 (stereo not drawn) | 9.4%
O=C(NCCc1ccccn1)[C@@]12CCO[C@@H]1CCN(c1ncccn1)C2 | 4.26%
C[S+]([O-])c1nncn1CC(=O)c1cccc(Br)c1 (stereo not drawn) | 1.08%
CCOCCCNC(=O)c1cn(C(C)(C)C)c2ncccc12 | 2.05%
COCC(=O)N1CCN(Cc2cccnc2)c2ncccc2C1 | 10.2%
CCOCC1CN(Cc2cc(C)on2)Cc2cn(C)nc21 (stereo not drawn) | 13.6%
Cc1ccccc1C(=O)NC[C@@H]1CCN(C(=O)c2cccn2C)C[C@H]1O | -45.3%
CS(=O)(=O)N1CCC2(CC1)NCCn1c(-c3ccccc3)cnc12 | 3.61%
CCn1ncc2c1C(COCC1CC1)CN(c1ccncn1)C2 (stereo not drawn) | 2.74%
Cc1ccc2nc(CN3CCC(O)(CN4CCCC4)CC3)cc(O)c2c1 | -51.9%
CCC(CNC(=O)c1ccccc1OC)N1CCc2ccccc2C1 (stereo not drawn) | 12%
CNC(=O)[C@@H](C)NC(=O)c1cc(-c2ccc(F)cc2)c(C)s1 | -5.2%
Cc1cnc(CN(C)C2CCN(CCc3cnn(C)c3)C2)o1 (stereo not drawn) | 5.44%
O=C1[C@H]2CN(Cc3nccs3)C[C@H]2CN1c1ccsc1 | 3.06%
Cc1cc(NC(=O)CN2CCOC(Cn3cccn3)C2)n(C)n1 (stereo not drawn) | 5.56%
CC(C)NC(=O)c1ccc2nnc(C3CCN(S(C)(=O)=O)C3)n2c1 (stereo not drawn) | 3.5%
O=C(O)C1(Oc2ccccc2)CCN(c2ccncc2)CC1 | -3.99%
CN(c1ncccc1CNC(=O)c1cscn1)C1CCCCC1 | 1.86%
Cc1oc2c(c1C(=O)N1C[C@H](O)[C@]3(CCCO3)C1)CCCC2 | -0.4%
COC(=O)NCc1cc2n(n1)CCCN(C(C)=O)C2 | -2.26%
Cc1ccc2c(c1)c(CNC(=O)C1CC(=O)N(C3CC3)C1)nn2C (stereo not drawn) | -0.502%
